# Key:
# [1] = biological target: T1, Inhibitor of nuclear factor kappa-B kinase subunit epsilon (Homo sapiens, UniProt Q14164); experiment: Inhibition of recombinant human full-length N-terminal GST-fused/His6-tagged IKKepsilon (M1 to V716 residues) expressed in Sf9 insect cells using ERLLDDRHDSGLDSMKDEE peptide as substrate measured after 60 mins by ADP-Glo kinase assay
# T1 sequence (Q14164 whole entry): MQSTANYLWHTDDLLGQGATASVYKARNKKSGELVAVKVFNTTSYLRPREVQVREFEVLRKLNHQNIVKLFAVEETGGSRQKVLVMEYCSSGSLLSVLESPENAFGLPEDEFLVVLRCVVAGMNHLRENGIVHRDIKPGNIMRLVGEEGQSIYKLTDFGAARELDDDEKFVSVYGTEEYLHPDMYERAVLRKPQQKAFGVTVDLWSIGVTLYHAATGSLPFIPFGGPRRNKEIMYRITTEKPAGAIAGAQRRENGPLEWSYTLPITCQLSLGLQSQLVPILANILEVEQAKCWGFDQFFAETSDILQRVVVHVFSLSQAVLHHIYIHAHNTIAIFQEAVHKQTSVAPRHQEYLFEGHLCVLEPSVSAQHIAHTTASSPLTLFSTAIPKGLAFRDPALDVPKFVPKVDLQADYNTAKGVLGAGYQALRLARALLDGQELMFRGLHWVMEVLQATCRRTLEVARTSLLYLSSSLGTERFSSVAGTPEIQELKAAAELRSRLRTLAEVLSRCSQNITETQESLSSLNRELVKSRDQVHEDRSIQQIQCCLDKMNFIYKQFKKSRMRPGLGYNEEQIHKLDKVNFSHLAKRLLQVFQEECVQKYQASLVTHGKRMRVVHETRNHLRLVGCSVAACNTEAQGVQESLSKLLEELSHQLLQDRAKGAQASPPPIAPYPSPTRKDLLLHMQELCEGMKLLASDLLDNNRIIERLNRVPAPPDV
# [2] = Cytotoxicity against human EJM cells assessed as cell viability at 25 uM after 6 hrs by CellTiter Glo luminescent assay relative to control; format: cell-based; details: read-out: Activity
# Outline: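 Cells seeded at 5 x 10^3 per well and exposed for 6 h to the compound (10, 25, 50 or 100 µM) or to DMSO vehicle. Viability was read as intracellular ATP by CellTiter Glo luminescence.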
# [3] = biological target: Mitogen-activated protein kinase kinase kinase 8 (Homo sapiens, UniProt P41279); experiment: Inhibition of COT (unknown origin)
# Mitogen-activated protein kinase kinase kinase 8, sequence (P41279 whole entry): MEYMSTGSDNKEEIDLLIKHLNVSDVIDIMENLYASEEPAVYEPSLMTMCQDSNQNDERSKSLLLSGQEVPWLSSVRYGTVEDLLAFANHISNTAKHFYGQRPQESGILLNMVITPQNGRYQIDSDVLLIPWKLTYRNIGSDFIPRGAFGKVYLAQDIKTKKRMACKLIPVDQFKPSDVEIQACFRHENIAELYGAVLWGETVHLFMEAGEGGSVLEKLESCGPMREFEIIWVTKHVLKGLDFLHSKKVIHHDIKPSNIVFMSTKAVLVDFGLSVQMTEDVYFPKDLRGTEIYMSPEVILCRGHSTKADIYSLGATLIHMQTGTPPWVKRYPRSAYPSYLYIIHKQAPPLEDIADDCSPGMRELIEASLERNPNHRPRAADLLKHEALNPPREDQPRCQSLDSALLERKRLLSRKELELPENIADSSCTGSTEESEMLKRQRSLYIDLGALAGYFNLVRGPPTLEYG
# [4] = biological target: Death-associated protein kinase 1 (Homo sapiens, UniProt P53355); experiment: Inhibition of DAPK1 (unknown origin)
# Death-associated protein kinase 1, sequence (P53355 whole entry): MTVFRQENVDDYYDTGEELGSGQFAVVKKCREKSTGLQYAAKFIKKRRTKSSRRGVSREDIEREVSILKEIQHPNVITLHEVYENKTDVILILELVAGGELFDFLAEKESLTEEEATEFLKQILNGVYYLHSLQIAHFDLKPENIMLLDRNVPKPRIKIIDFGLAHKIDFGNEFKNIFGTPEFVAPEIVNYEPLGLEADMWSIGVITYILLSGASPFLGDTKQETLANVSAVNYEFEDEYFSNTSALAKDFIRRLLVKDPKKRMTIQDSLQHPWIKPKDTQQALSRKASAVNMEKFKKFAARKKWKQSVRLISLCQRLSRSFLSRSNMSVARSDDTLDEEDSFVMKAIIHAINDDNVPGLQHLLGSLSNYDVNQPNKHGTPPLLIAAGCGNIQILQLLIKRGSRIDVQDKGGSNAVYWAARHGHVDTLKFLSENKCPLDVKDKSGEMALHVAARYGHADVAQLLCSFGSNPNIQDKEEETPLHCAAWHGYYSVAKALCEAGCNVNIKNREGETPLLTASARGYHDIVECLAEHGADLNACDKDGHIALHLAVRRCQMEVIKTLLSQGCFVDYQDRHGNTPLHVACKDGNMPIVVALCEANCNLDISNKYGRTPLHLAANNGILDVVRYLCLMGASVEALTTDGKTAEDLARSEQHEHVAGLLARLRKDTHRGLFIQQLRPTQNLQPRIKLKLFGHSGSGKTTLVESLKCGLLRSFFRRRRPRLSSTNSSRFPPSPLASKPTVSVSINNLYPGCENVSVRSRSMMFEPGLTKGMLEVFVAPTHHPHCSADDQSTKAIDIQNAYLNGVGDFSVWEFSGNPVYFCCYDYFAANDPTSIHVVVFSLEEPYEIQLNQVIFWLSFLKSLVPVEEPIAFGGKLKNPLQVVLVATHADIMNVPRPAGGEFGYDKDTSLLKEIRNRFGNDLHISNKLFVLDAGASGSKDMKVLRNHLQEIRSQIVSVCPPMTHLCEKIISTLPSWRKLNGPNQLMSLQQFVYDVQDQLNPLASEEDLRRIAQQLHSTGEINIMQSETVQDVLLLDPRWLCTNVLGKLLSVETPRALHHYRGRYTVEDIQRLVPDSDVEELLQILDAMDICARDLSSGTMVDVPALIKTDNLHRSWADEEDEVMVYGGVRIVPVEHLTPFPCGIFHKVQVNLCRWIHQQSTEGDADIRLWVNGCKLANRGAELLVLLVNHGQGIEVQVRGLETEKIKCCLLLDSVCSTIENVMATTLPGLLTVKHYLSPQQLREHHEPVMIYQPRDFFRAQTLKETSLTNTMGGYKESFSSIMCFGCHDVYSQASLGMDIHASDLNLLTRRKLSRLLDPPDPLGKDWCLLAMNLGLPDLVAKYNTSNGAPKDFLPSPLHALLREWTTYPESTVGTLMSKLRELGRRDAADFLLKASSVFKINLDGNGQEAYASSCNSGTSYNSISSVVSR
# Insulin receptor = Insulin receptor (Homo sapiens, UniProt P06213); experiment: Inhibition of INSR (unknown origin)
# Insulin receptor, sequence (P06213 28-758 limits assumed): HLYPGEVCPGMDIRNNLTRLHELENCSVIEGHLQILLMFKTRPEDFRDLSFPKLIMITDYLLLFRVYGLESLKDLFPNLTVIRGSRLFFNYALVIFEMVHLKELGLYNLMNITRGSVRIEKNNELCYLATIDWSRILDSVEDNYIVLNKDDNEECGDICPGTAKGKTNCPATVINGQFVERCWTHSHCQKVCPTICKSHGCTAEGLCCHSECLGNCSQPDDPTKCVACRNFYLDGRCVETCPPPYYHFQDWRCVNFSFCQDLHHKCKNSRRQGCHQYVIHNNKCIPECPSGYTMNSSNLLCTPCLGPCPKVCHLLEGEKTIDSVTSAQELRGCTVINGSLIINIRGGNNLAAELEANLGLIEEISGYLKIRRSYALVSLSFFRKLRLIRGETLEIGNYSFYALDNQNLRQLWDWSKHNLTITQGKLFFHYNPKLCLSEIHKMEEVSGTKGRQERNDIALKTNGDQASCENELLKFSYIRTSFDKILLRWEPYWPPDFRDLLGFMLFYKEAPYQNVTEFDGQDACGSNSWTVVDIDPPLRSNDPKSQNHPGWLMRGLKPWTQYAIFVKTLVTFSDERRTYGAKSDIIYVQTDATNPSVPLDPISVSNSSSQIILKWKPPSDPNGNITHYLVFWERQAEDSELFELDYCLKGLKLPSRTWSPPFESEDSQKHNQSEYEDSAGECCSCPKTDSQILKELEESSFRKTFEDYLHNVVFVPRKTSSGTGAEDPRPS
# Insulin receptor, sequence (P06213 763-1382 limits assumed): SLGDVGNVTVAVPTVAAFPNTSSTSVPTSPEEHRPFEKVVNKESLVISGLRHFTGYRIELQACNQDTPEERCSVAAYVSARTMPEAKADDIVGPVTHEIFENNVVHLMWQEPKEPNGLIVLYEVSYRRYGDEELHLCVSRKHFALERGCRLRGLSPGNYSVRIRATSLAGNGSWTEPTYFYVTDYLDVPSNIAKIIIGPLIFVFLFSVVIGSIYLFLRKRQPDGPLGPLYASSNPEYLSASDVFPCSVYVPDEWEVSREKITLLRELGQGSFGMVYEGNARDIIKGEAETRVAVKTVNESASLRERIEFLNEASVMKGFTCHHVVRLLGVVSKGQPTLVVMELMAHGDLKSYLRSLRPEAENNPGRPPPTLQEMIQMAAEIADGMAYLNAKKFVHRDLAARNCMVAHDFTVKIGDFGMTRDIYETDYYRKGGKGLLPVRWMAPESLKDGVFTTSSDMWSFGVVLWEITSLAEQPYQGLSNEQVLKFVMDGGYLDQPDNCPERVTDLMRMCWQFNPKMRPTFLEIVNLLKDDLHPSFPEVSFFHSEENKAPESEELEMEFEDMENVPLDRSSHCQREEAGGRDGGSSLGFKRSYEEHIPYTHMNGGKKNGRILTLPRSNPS
# [5] = biological target: Serine/threonine-protein kinase mTOR (Homo sapiens, UniProt P42345); experiment: Inhibition of mTOR (unknown origin)
# [6] = biological target: 3-phosphoinositide-dependent protein kinase 1 (Homo sapiens, UniProt O15530); experiment: Inhibition of PDK1 (unknown origin)
# 3-phosphoinositide-dependent protein kinase 1, sequence (O15530 whole entry): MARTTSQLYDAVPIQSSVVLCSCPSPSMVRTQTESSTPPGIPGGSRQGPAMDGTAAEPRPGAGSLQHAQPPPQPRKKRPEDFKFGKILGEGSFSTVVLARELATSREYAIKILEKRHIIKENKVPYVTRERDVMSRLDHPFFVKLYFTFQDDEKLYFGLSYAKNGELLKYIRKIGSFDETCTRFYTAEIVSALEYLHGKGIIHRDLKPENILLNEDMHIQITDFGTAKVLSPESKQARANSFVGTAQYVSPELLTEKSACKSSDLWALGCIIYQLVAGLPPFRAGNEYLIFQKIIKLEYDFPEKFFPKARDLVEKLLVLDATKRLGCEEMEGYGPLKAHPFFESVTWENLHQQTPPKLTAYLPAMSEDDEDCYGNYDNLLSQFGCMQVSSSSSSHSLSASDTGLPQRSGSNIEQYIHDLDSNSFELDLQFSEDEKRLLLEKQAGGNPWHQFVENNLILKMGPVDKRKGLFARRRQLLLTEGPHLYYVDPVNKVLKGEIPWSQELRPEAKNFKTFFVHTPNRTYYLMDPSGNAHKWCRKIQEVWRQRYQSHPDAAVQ
# SRSF protein kinase 2 = SRSF protein kinase 2 (Homo sapiens, UniProt P78362); experiment: Inhibition of SRPK2 (unknown origin)
# SRSF protein kinase 2, sequence (P78362 whole entry): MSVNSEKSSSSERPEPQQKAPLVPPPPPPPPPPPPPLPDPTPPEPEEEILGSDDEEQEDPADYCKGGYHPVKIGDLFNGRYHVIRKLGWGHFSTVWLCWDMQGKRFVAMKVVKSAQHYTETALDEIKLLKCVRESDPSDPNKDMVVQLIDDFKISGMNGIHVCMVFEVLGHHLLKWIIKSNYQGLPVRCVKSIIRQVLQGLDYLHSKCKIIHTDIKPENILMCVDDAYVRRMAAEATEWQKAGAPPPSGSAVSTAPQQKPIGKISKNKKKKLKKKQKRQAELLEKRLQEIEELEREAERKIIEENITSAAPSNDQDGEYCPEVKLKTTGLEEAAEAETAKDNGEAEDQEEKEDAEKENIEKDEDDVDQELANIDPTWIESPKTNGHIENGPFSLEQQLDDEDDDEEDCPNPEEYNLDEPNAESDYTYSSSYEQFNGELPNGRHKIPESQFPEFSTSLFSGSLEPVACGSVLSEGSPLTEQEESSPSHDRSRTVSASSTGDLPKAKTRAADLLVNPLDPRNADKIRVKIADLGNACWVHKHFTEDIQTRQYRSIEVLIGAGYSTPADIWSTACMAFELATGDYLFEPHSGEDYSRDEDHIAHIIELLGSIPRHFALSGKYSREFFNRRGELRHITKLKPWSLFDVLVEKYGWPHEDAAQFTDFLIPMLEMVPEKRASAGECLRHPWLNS
# [7] = Octanol/phosphate buffered saline partition coefficient, log D of the compound at pH 7.4; format: physicochemical
smiles,measurement,setting,value
CC(=O)n1nc(C)c(-c2ccc(Cl)c(Cl)c2)c1N,IC50,[1],> 100 µM
same,"viability at 6 h, 25 µM",[2],≥ 80%
same,IC50,[3],> 100 µM
same,IC50,[4],> 100 µM
same,IC50,Insulin receptor,> 100 µM
same,IC50,[5],> 100 µM
same,IC50,[6],> 100 µM
same,IC50,SRSF protein kinase 2,> 100 µM
same,logD,[7],4.09

# From ChEMBL document CHEMBL4257503, “N-Acetyl-3-aminopyrazoles block the non-canonical NF-kB cascade by selectively inhibiting NIK” (Medchemcomm, 2018)
